Reference: ChEMBL document CHEMBL1151755, “Crystal structure of the peroxisome proliferator-activated receptor gamma (PPARgamma) ligand binding domain complexed with a novel partial agonist: a new region of the hydrophobic pocket could be exploited for drug design” (J Med Chem, 2008)

What was measured:
[1] = molecular target: T1, Peroxisome proliferator-activated receptor alpha (Homo sapiens, UniProt Q07869); assay: Agonist activity at PPARalpha ligand binding domain expressed in human Hep G2 cells co-transfected with Gal4-DBD by luciferase reporter gene assay; format: cell-based, HepG2
T1 sequence (Q07869 whole entry): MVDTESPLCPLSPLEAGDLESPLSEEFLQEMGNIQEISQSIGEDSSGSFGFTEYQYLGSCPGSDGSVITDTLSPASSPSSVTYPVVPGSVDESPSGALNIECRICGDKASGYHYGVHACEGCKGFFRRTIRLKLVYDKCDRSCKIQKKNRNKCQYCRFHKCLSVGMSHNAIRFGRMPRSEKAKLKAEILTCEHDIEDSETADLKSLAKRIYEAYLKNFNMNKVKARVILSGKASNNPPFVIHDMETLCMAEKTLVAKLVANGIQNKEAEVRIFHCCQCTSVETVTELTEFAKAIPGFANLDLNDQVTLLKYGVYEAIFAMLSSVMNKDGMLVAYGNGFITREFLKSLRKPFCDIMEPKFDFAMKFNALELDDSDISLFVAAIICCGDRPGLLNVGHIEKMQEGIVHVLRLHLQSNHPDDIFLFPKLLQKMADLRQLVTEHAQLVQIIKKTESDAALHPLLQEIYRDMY
In short: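 Gal4-LBD fusion vector (50 ng) was co-transfected with pGal4UAS-luciferase (100 ng) and pCMVβ β-galactosidase normalizer (300 ng) into HepG2 cells by calcium phosphate for 4 h. Cells were washed, then given serum-free DMEM/F-12 with ligand or 0.1% ethanol vehicle for 20 h. Luciferase was normalized to β-galactosidase. EC50 came from concentration-response curves, mean ± SEM of 3–5 independent experiments in triplicate.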

[2] = molecular target: T2, Peroxisome proliferator-activated receptor alpha (Homo sapiens) (UniProt Q07869); assay: Agonist activity at PPARalpha ligand binding domain expressed in human Hep G2 cells co-transfected with Gal4-DBD by luciferase reporter gene assay relative to Wy 14,643; format: cell-based; conditions: HepG2
T2 sequence (whole entry): T1 sequence (Q07869 whole entry)
In short: (§1)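 HepG2 cells received the Gal4-receptor LBD construct (50 ng), pGal4UAS-luciferase (100 ng) and pCMVβ (300 ng) by calcium phosphate coprecipitation for 4 h. They were then treated in serum-free DMEM/F-12 with ligand or 0.1% ethanol for 20 h. Luciferase was normalized to β-galactosidase, and efficacy was expressed as percent of the Wy 14,643 maximum (100%). Values are mean ± SEM of 3–5 experiments in triplicate.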

[3] = molecular target: T2, Peroxisome proliferator-activated receptor alpha (Homo sapiens); assay: Agonist activity at human PPARalpha ligand binding domain expressed in human Hep G2 cells co-transfected with Gal4-DBD by luciferase reporter gene assay relative to Wy 14,643; format: cell-based; conditions: HepG2; in short: as §1
[4] = molecular target: T3, Peroxisome proliferator-activated receptor alpha (Mus musculus) (UniProt P23204); assay: Agonist activity at mouse PPARalpha ligand binding domain expressed in human Hep G2 cells co-transfected with Gal4-DBD by luciferase reporter gene assay relative to Wy 14,643; format: cell-based; conditions: HepG2; in short: as §1
T3 sequence (whole entry): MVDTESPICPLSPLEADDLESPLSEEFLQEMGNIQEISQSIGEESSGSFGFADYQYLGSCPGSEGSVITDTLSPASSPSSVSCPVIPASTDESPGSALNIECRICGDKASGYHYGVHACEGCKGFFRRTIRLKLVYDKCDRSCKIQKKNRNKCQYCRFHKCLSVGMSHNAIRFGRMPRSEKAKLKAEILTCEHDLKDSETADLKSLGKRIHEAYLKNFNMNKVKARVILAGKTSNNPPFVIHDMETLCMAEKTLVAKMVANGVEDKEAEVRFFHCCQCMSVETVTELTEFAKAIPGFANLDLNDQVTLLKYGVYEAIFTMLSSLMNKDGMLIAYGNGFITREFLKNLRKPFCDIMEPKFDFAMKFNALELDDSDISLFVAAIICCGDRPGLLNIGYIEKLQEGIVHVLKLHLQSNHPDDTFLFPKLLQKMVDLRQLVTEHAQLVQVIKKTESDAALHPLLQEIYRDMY

EC50 [1]	Efficacy [2]	Efficacy [3]	Efficacy [4]	SMILES
150 nM	83%	–	–	O=C(O)[C@H](Cc1ccccc1)Oc1ccc(CCc2ccccc2)cc1
–	–	100%	100%	Cc1cccc(Nc2cc(Cl)nc(SCC(=O)O)n2)c1C
11 nM	107%	–	–	O=C(O)[C@H](Cc1ccccc1)Oc1ccc(Cc2ccccc2)cc1
